Bioassay records from PubChem BioAssay.
RBBP9 inh: human RBBP9 inhibitors, primary screen, biochemical, fluorescence polarization, FP-Rh probe, HTS. Serine hydrolase RBBP9 (Homo sapiens), O75884. recombinant RBBP9. inhibition, % at 7.94 µM. actives 0.2% (n = 220,000). AID 1515, 2009;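 active = inhibition above the campaign mean of all tested compounds plus 3 SD, cut at about 14% in these data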;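 note: plate controls were DMSO wells with RBBP9 for no effect and wells lacking RBBP9 protein for full effect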
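System: RBBP9 protein | Quantity: 2.5 µM RBBP9 dispensing solution, before mixing | Reagent: FP-Rh probe, 375 nM dispensing solution | Timing: Enzyme-compound preincubation 30 min, then probe labeling 45 min, 25 °C | Measured by: Fluorescence polarization | Read-out: % inhibition | Replication: One well per compound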
L929 necroptosis: inhibitors of zVAD-triggered necroptosis, primary screen, L929 cells. L929 zVAD necroptosis rescue, ATP luminescence, 24 h; with zVAD 60 µM. actives 0.38% (n = 220,000). AID 1377, 2008. viability rescue, % at 10 µM;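 active = activation, scaled between plate controls, above about 75%, limit read from the data; inactive = activation under that limit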;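 note: 0% = zVAD with DMSO and 100% = DMSO alone without zVAD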
TNF death inh: inhibitors of TNF-alpha triggered necroptosis, primary screen, cell-based, Jurkat FADD-/-, single concentration. Jurkat FADD-/- TNF necroptosis rescue, ATP luminescence, 24 h; 0 = TNF only, 100 = no-TNF cells. actives 0.068% (n = 220,000). AID 463075, 2010. activation (protection from cell death), % at 10 µM;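 active = activation, meaning protection from cell death, of at least 50% relative to plate controls; inactive = activation below 50%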;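 note: necroptosis triggered by 40 ng/mL TNF-alpha added together with compound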
Wee1 stabilizer: Wee1 degradation inhibitors, primary screen, cell-based, HeLa, Wee1K328M-luciferase, luminescence; Wee1-like protein kinase (Homo sapiens), P30291; HeLa Luc-Wee1K328M stability; 100% = proteasome inhibitor MG132 effect; reporter increase, % at 5 µM; actives 1.2% (n = 220,000); AID 1321, 2008;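 active = activation above the mean of all tested compounds plus 3 SD, set per screening run, cut at about 8.8% in these data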;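 note: cells exposed to compound for 20 h before luminescence read; 0% = DMSO alone and 100% = MG132 at 30 µM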
Target sequence (P30291 whole entry K328M): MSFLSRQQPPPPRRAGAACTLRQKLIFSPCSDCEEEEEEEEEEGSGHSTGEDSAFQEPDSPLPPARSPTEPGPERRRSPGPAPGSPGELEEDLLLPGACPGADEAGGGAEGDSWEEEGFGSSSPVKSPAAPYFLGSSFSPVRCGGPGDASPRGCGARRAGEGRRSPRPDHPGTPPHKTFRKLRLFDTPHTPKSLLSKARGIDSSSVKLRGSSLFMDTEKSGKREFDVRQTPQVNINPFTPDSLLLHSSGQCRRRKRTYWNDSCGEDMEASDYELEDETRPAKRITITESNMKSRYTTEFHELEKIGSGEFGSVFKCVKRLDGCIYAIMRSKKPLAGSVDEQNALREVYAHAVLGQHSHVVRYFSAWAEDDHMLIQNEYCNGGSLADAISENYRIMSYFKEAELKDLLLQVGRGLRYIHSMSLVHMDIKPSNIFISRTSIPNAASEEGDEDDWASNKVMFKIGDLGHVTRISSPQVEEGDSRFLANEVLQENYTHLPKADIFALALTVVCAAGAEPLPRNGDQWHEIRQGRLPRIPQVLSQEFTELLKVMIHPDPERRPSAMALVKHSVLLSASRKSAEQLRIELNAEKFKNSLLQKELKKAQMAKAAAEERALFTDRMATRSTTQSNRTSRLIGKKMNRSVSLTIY
p97 inhibitor: inhibitors of human p97 ATPase, primary screen, biochemical; Transitional endoplasmic reticulum ATPase (Homo sapiens), P55072; recombinant p97 ATPase, Kinase-Glo ATP luminescence, 3 h; inhibition, % at 8 µM; actives 0.42% (n = 220,000); in the data active = inhibition above about 15%;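 note: 0% = DMSO vehicle and 100% = wells lacking enzyme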
PfM18AAP inh: PfM18AAP inhibitors, malaria aminopeptidase, primary screen, biochemical, QFRET, recombinant enzyme; M18 aspartyl aminopeptidase (Plasmodium falciparum 3D7); H-Glu-NHMec fluorogenic cleavage; inhibition, % at 7.35 µM; actives 1.2% (n = 290,000); AID 1822, 2009;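 active = inhibition above the campaign mean inhibition over all tested compounds plus 3 SD, cut at about 28% in these data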;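 note: 0% = plate median of test compound wells and 100% = 2 mM ZnCl2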
An asterisk follows results filed as active; nt = no result given. Rows were chosen to be rich in hits. Some 2.7% of all compounds tested hit in one or more screens of this group.

SMILES | RBBP9 inh | L929 necroptosis | TNF death inh | Wee1 stabilizer | p97 inhibitor | PfM18AAP inh
Cc1cc(C(=O)OCC(=O)Nc2cc(S(=O)(=O)N3CCOCC3)ccc2Cl)c(C)o1 | -1 | 1 | 3 | -3 | 16* | 3
CN(C)S(=O)(=O)c1cccc(COC(=O)CN2C(=O)NC3(CCCC3)C2=O)c1 | nt | nt | nt | nt | nt | 1
COC(=O)CCN(C(=O)c1ccc(C)c([N+](=O)[O-])c1)c1ccccn1 | -1 | 2 | 1 | 10.0* | 1 | -1
O=C(Cn1cc(SCc2cccc(Cl)c2)c2ccccc21)N1CCOCC1 | -11 | 0 | 3 | 11* | 0 | -1
C/C(=N\NC(=O)c1cccc(C)c1O)c1ccc(NC(=O)Cc2ccccc2)cc1 | nt | nt | nt | nt | nt | 6
N#Cc1c(N(CCO)CCO)nc(N)c2c(N)nc3c(c12)CC(=O)N3Cc1cccs1 | -5 | 1 | 0 | 5 | 29* | 11
Cc1ccccc1C(=O)Nc1ccc(N2CCCC2)cc1 | -3 | 2 | -1 | 10* | -1 | 23
COc1ccc(-c2cn3cc(C)ccc3n2)cc1OC | -3 | 0 | -5 | 10* | -12 | -1
O=C(Cn1cnc2ccc(Cl)cc2c1=O)c1cccs1 | 2 | 1 | 67* | -3 | 8 | -1
O=C1C2CCCN2C(c2ccco2)N1c1ccc(F)cc1 (centres undefined) | -6 | -1 | 0 | 10* | -4 | 3
CSc1nc2c(c(=O)[nH]1)C(c1cccc(Cl)c1)CC(=O)N2 (centres undefined) | -10 | 2 | -1 | -4 | 9 | 7
CCS(=O)(=O)N1CCC(C(=O)Oc2ccc(Cl)cc2)CC1 | nt | nt | nt | nt | nt | -5
O=C(Cn1cnc2ccc(Br)cc2c1=O)c1cccs1 | -7 | 1 | 74* | -2 | 2 | 9
CCN=c1scc(C)n1/N=C/c1cc(Br)c(O)c(Br)c1 | 3 | 1 | 0 | 0 | 4 | 30*
Cc1nccn1CCCNC(=O)C1CCC(=O)N(Cc2ccccc2F)C1 (centres undefined) | nt | nt | nt | nt | nt | -12
CN(C)c1ccc(/C=C(\C#N)c2ccccc2)cc1 | -4 | -1 | -12 | 16* | -6 | -15
Cc1ccc(-c2nn(-c3ccccc3)cc2C(N)=O)o1 | -8 | 5 | 0 | -2 | 6 | -21
CN1CCN(C(=O)CCC(=O)NCc2ccc(F)cc2)CC1 | nt | nt | nt | nt | nt | 0
COc1ccc(COC(=O)N/N=C(\C)CC(=O)Nc2ccc(Cl)cn2)cc1 | -7 | 1 | 7 | -4 | 7 | 0
O=C(Nc1nc2ccccc2c(=O)s1)c1ccco1 | -13 | 0 | -12 | 10* | -4 | 8
COc1ccc(CC(=O)Nc2nc(-c3cccc([N+](=O)[O-])c3)cs2)cc1 | -14 | 1 | 2 | 10* | 0 | -6
CN(C)c1cccc(/C=C(\C#N)c2ccccc2)c1 | -4 | -1 | -9 | 10.0* | 6 | -1
Cc1ccc(C)c(S(=O)(=O)N2CCCOC2CNC(=O)C(=O)NCc2ccccn2)c1 (centres undefined) | nt | nt | nt | nt | nt | 2
Cc1onc(-c2c(F)cccc2Cl)c1C(=O)ONC(=O)c1ccco1 | 8 | 0 | -1 | -2 | 5 | 6
NC(=O)COC(=O)/C=C/c1cccc(Br)c1 | -12 | 0 | 1 | 0 | -4 | -12
SMILES | RBBP9 inh | L929 necroptosis | TNF death inh | Wee1 stabilizer | p97 inhibitor | PfM18AAP inh
O=C(/C=C/c1ccc(O)c(O)c1)c1ccc(S(=O)(=O)N2CCCCCC2)cc1 | -22 | 19 | -4 | 1 | 5 | 60*
CC1=C(C(=O)Nc2ccccn2)C(c2ccc(Cl)cc2)NC(=S)N1 (centres undefined) | -7 | 10 | 0 | 9.9* | -2 | -5
Cc1ccc(S(=O)(=O)/C(=C\N(C)C)c2cnc(Cl)s2)cc1 | -4 | 0 | -1 | 0 | 3 | 8
C/C(=N/NC(=O)c1ccc(O)cc1)c1cccc([N+](=O)[O-])c1 | -5 | 1 | 1 | 2 | 2 | -5
CCOc1c(N2CC(C)OC(C)C2)c(=O)c1=O (centres undefined) | 7 | 0 | 8 | 9.4* | 5 | 2
COc1ccc(-c2cn3cc(C)ccc3n2)cc1F | -5 | -1 | -2 | 1 | -10 | 5
Cc1ccc(-n2c3c(c(=O)[nH]c2=O)C(NS(=O)(=O)c2ccc(Cl)cc2)(C(F)(F)F)C(=O)N3)cc1 (centres undefined) | -3 | 1 | 0 | 0 | -1 | -6
O=C1NN(c2ccccc2)C(=O)/C1=C\c1ccc2c(c1)OCO2 | nt | nt | nt | nt | nt | 29.0*
CC(=O)Nc1cc(C(=O)N2CCc3ccccc3C2)ccc1Sc1ccc(F)cc1 | -7 | 1 | 1 | 3 | -1 | -7
COc1cc(/C=C2\SC(=S)N(N3CCOCC3)C2=O)ccc1O | -4 | 0 | -2 | 9.0* | 5 | 18
CCCCOC(=O)Cn1cnc2ccc(Br)cc2c1=O | -5 | 0 | 13 | -3 | 4 | -4
CCCN1CCC(Oc2cccc(C(=O)NCCc3ccccc3)c2)CC1 | nt | nt | nt | nt | nt | -2
CCCCOC(=O)Nc1ccc(N2CCOCC2)cc1 | -3 | 0 | -2 | 2 | -1 | 6
CC(=O)Nc1cccc(/C(C)=N/NC(=O)c2ccc(O)cc2)c1 | -7 | 0 | -1 | 10* | 5 | 3
CC(=O)C1=C(O)C(=O)N(c2ccc(C(=O)O)cc2)C1c1ccccc1 (centres undefined) | -2 | 0 | 0 | 9.2* | 2 | 10
Cc1ccc(-c2noc(CNS(=O)(=O)c3ccccc3)n2)cc1 | nt | nt | nt | nt | nt | -3
O=C(CSc1nnc(-c2ccc(F)cc2)c2ccccc12)Nc1cccc(Cl)c1 | -6 | 1 | 3 | 0 | 1 | 0
CC(=O)Nc1ccc(S(=O)(=O)N2CCC(c3nc4c(nnn4Cc4ccccc4Cl)c(=O)[nH]3)CC2)cc1 | nt | nt | nt | nt | nt | 2
COc1cc(/C=C2\SC(=S)N(N3CCOCC3)C2=O)cc(OC)c1OC | -9 | 1 | 3 | 2 | 7 | 8
COc1ccc(CNC(=O)c2csc(Cc3ccc(OC)cc3)n2)cc1 | -3 | 0 | -5 | -1 | -3 | -3
Cc1ccc(NC(=O)Cn2nnc3ccccc32)cc1 | -7 | 10 | 0 | 10* | 7 | 8
O=C(O)Cn1cccc1C(=O)c1ccccc1 | -4 | 0 | 0 | 9.2* | 8 | -1
